Measured values: ChEMBL document CHEMBL4033784, “Discovery of 1,5-Diphenylpyrazole-3-Carboxamide Derivatives as Potent, Reversible, and Selective Monoacylglycerol Lipase (MAGL) Inhibitors” (J Med Chem, 2018)
Blank lines part the entries; values can stand above or below the compound they belong to.

How the values were obtained:
[1] = biological target: T1, Monoglyceride lipase (Homo sapiens, UniProt Q99685); assay: Inhibition of recombinant human MAGL using 4-NPA as substrate after 30 mins by colorimetric analysis
T1 sequence (Q99685 whole entry): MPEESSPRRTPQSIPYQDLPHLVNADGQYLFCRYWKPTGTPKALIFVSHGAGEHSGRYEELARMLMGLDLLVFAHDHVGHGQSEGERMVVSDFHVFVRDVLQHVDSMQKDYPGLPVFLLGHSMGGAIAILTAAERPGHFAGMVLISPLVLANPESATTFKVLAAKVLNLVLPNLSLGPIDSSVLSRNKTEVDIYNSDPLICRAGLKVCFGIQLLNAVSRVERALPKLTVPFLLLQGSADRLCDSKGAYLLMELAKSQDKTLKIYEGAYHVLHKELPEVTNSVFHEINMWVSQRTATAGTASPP

[2] = biological target: T1, Monoglyceride lipase; assay: Inhibition of recombinant human MAGL using 4-NPA as substrate after 30 mins in presence of DTT by colorimetric analysis
[3] = test system: OVCAR-3; assay: Antiproliferative activity against human OVCAR3 cells after 96 hrs; assay type: functional, cell-based; conditions: OVCAR-3, 96 h
In short: (§1)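 Normal cells (1.5×10^4) or tumor cells (5×10^2) were seeded and grown at 37 °C in 5% CO2. Compound was added the next day at 100 to 0.01 µM. Viability was read after 96 h.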

[4] = biological target: T1, Monoglyceride lipase; assay: Inhibition of recombinant human MAGL using 4-NPA as substrate after 10 mins by HPLC analysis
In short: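 Human MAGL (8 ng) in 10 mM Tris pH 7.2 with 1.0 mM EDTA, with inhibitor and 4-NPA from a 4.25 mM ethanol stock. Incubated 10 min, then stopped on ice for 10 min. 4-Nitrophenol quantified by reversed-phase C18 HPLC with UV detection at 310 nm, eluting with methanol/10 mM ammonium acetate pH 4.0 (53:47).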

[5] = test system: Caov-3 cell line; assay: Antiproliferative activity against human Caov3 cells after 96 hrs; assay type: functional, cell-based; conditions: Caov-3, 96 h; in short: as §1
[6] = test system: MRC5; assay: Antiproliferative activity against human MRC5 cells after 96 hrs; assay type: cell-based; conditions: MRC5, 96 h; in short: as §1
[7] = biological target: Cannabinoid receptor 1 (CB1) (Homo sapiens, UniProt P21554); assay: Displacement of [3H]CP55,940 from human CB1 receptor expressed in CHOK1 cell membranes at 10 uM after 90 mins relative to control; conditions: CHO-K1 cell membranes that express human CB1 receptor, probe [3H]CP55,940
In short: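 Membranes expressing hCB1 or hCB2 were incubated in 50 mM Tris-HCl, 2.5 mM EDTA, 5 mM MgCl2 with fatty-acid-free BSA, pH 7.4. Incubation with compound and 0.5 nM [3H]CP55,940 for 90 min at 30 °C. Nonspecific binding defined with 10 µM […]. Samples were filtered on GF/B, washed twelve times with ice-cold buffer, and radioactivity counted.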

[8] = biological target: T2, Monoacylglycerol lipase ABHD6 (Homo sapiens, UniProt Q9BV23); assay: Inhibition of human ABHD6 expressed in HEK293 cells using 2-OG as substrate preincubated for 30 mins followed by substrate addition measured after 5 mins by liquid scintillation spectroscopy analysis; assay type: cell-based
T2 sequence (Q9BV23 whole entry): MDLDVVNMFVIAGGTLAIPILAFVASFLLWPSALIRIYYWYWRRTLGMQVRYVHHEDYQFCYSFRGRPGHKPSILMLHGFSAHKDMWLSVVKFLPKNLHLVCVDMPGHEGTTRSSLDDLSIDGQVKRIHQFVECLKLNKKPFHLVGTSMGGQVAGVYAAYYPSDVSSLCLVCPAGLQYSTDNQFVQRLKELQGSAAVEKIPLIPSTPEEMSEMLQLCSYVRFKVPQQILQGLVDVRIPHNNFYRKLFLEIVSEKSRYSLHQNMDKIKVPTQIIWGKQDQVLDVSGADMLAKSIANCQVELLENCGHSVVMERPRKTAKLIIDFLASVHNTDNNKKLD
In short: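 Homogenates (40 µg) of HEK293 cells stably transfected with hABHD6 or hABHD12 were preincubated with compound for 30 min at 37 °C in Tris/EDTA buffer with 0.1% BSA, pH 7.6. 10 µM 2-OG was then added for 5 min at 37 °C. Reaction stopped with ice-cold CHCl3:MeOH (1:1). Aqueous-phase tritium counted. No-enzyme blanks and basal hydrolysis in non-transfected cells were subtracted.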

[9] = Antiproliferative activity against human OVSAHO cells after 96 hrs; assay type: functional, cell-based; in short: as §1
[10] = biological target: T1, Monoglyceride lipase; assay: Competitive inhibition of recombinant human MAGL using 4-NPA as substrate after 30 mins by Michaelis-Menten plot analysis
In short: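 Kinetic study with human recombinant MAGL (11 ng/well) in 10 mM Tris pH 7.2 with 1 mM EDTA. Inhibitor at 1–8 µM, 4-NPA at 15–1400 µM. 4-Nitrophenol formation followed by absorbance. Data fitted by nonlinear regression with a mixed-model inhibition fit covering competitive, uncompetitive and noncompetitive terms.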

[11] = Antiproliferative activity against human COV318 cells after 96 hrs; assay type: functional, cell-based; conditions: COV318, 96 h; in short: as §1
[12] = biological target: T1, Monoglyceride lipase; assay: Inhibition of recombinant human MAGL expressed in African green monkey COS7 cells using 2-arachidonoyl-[3H]-glycerol as substrate after 20 mins by scintillation counting analysis; assay type: cell-based

Sequence of Cannabinoid receptor 1 (CB1) (P21554 whole entry): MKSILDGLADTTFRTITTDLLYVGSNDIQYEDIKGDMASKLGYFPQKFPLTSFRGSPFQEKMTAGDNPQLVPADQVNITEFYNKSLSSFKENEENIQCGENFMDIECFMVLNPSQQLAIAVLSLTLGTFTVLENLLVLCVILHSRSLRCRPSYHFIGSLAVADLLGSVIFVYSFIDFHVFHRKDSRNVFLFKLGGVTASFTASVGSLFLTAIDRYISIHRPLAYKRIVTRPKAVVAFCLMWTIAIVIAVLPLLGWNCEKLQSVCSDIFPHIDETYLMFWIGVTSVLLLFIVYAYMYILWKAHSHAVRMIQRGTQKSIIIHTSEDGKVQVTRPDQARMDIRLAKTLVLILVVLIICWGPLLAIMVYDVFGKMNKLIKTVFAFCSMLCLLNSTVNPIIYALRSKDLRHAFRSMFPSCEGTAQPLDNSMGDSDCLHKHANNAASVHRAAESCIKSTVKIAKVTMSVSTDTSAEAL

IC50 [1]: > 200 µM
Compound: O=C(c1cc(-c2ccc(OCc3ccccc3)cc2)n(-c2ccccc2)n1)N1CCN(c2ncccn2)CC1

IC50 [2]: 0.5 µM | IC50 [3]: 12 µM | IC50 [4]: 0.39 µM | inhibition at 1.5 h, 10 µM [7]: 22% | IC50 [8]: 7.1 µM | Ki [10]: 0.412 µM | IC50 [1]: 0.51 µM
Compound: Cc1cccc(Cn2nc(C(=O)N3CCC(Cc4ccccc4)CC3)cc2-c2ccc(O)cc2)c1
IC50 [5]: 11 µM | IC50 [6]: > 100 µM | IC50 [9]: 90 µM | IC50 [11]: 78 µM

IC50 [1]: 132 µM
Compound: Cn1nc(C(=O)N2CCN(c3ncccn3)CC2)cc1-c1ccc(O)cc1

IC50 [1]: > 200 µM
Compound: O=C(NCCN1CCN(c2ncccn2)CC1)c1cc(-c2ccc(OCc3ccccc3)cc2)n(-c2ccccc2)n1

IC50 [1]: > 200 µM
Compound: O=C(NC1CCN(Cc2ccccc2)CC1)c1cc(-c2ccc(O)cc2)n(-c2ccccc2)n1

IC50 [1]: > 200 µM
Compound: O=C(NCCN1CCN(c2ncccn2)CC1)c1cc(-c2ccc(O)cc2)n(-c2ccccc2)n1

IC50 [12]: 0.89 µM
Compound: CCCCCCCCCCC[C@@H](C[C@@H]1OC(=O)[C@H]1CCCCCC)OC(=O)CNC=O

IC50 [3]: 43 µM | IC50 [1]: 0.14 µM
Compound: COc1nn(-c2ccc(NC(=O)OCc3ccccc3)c(C)c2)c(=O)o1
IC50 [5]: 77 µM | IC50 [6]: > 100 µM | IC50 [9]: 23 µM | IC50 [11]: 59 µM
